# The list is not random: actives were taken first. Their share in the collection is about 2.6%.
# ABCB6 inh 2 – blocks the human ABCB6 transporter. Q9NP58. K562-ABCB6 porphyrin accumulation, flow cytometry, 1 h; stronger effect = lower value. fluorescence ratio to DMSO, % at 10 µM. actives 0.19% (n = 360,000);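 active = fluorescence ratio to DMSO below 75%, the collection mean minus 3 SD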;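 note: signal is porphyrin accumulated inside mitochondria; lower ratio means ABCB6 inhibition with less porphyrin fluorescence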
# Target sequence (Q9NP58 whole entry, looked up): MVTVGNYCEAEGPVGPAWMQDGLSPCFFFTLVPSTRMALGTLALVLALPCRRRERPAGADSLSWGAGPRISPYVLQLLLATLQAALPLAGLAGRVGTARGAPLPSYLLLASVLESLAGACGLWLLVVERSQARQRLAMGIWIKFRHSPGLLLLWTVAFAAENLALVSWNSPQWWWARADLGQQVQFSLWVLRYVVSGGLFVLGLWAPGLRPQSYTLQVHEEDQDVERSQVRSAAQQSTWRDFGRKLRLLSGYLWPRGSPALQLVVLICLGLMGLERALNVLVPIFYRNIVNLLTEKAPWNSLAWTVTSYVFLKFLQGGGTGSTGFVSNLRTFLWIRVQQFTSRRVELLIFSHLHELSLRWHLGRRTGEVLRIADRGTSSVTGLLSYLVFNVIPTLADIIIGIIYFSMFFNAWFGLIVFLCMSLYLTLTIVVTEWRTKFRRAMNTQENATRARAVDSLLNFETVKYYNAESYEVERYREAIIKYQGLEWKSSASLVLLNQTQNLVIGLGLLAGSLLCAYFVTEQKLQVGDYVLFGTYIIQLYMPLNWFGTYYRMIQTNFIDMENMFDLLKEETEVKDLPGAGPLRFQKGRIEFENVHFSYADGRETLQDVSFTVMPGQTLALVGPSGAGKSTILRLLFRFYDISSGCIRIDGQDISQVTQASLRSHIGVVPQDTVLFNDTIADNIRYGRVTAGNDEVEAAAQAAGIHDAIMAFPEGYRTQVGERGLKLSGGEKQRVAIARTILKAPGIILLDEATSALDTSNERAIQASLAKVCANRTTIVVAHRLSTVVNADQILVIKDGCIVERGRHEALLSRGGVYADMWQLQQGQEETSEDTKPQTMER
# hiPSC survival – enhancers of human iPSC single-cell survival. hiPSC single-cell survival, ATPlite luminescence; 100% = ROCK inhibitor wells, 0% = DMSO. survival enhancement, % at 20 µM. actives 0.044% (n = 360,000); in the data active = survival enhancement above about 18%;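 note: cells exposed to compounds for 16 hours before the ATP read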
# Granule exo inh – lytic granule exocytosis inhibition. TALL-104 LAMP-1 surface exposure, flow cytometry; cells stimulated with thapsigargin and PMA. inhibition, % at 10 µM. actives 0.66% (n = 360,000). AID 651702;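 active = inhibition above about 55%, limit read from the data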
# TbMetRS inhib – blocks T. brucei methionyl-tRNA synthetase activity; purified T. brucei MetRS, ATP depletion, Kinase-Glo luminescence; inhibition, % at 11.9 µM; actives 0.4% (n = 360,000);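 active = inhibition above a per-plate cutoff of the control wells' mean inhibition plus 3 SD, cut at about 5.5% in these data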
#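 Material – parasite MetRS enzyme · Medium – HEPES-MgCl2-KCl buffer plus DTT, spermine, BSA, pyrophosphatase · Reagent – ATP, methionine and E. coli bulk tRNA substrates · Times – 15 min enzyme-compound preincubation, 2 h reaction, 10 min detection, 25 °C · Measured by – luminescence of leftover ATP · Evaluation – percent inhibition relative to median high and low control wells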
# MC4R antag cAMP – antagonists of human melanocortin 4 receptor (MC4R); P32245; actives 0.48% (n = 360,000); inhibition, % at 6.5 µM; MC4R-expressing cells, MTII-stimulated cAMP, LANCE TR-FRET; AID 540295;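 active = inhibition above its plate's cutoff, the mean of tested wells on that plate plus 3 SD, cut at about 29% in these data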
#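 System – human MC4R-expressing U2OS cells · Also added – Melanotan II · Dosing – one concentration, 6.5 µM nominal · Timing – 30-min compound, 1-h challenge, 1-h detection, room temperature · Measured by – Eu-cAMP/anti-cAMP TR-FRET, emission 671 nm · Replicates – singlicate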
# MC4R barr agon – activates human MC4R beta-arrestin recruitment. P32245. U2OS MC4R beta-arrestin complementation, luminescence; percent of melanotan II response, DMSO zero. activation, % at 8.9 µM. actives 0.98% (n = 360,000). AID 540308;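 active = activation above a per-plate cutoff, the mean activation of sample wells on that plate plus 3 SD, cut at about 8% in these data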
# Numbers stand for hits; - = inactive; . = not tested or not shown.
SMILES,ABCB6 inh 2,hiPSC survival,Granule exo inh,TbMetRS inhib,MC4R antag cAMP,MC4R barr agon
COc1cc(C(=O)N2CCN(C/C=C/c3ccccc3)CC2)cc(OC)c1OC,-,-,-,-,-,-
CC(=O)Nc1cccc(N/C=C(\C=O)c2nc3ccccc3o2)c1,-,-,56,-,-,-
CCOc1ccccc1NC(=O)COC(=O)/C=C/c1cccs1,-,-,-,-,-,-
O=C1c2ccccc2[C@@H]2Cc3csc[n+]3[C@H]12,-,-,-,-,.,.
Cc1ccc(Cn2c(-c3nonc3N)nc3ccccc32)cc1,-,-,-,-,-,-
O=C1C(Nc2ccccc2)=C/C(=N/S(=O)(=O)c2cccs2)c2ccccc21,-,-,75.1,-,-,-
Cc1cc(N/N=C/c2ccc(O)c(C)c2O)nc(-c2ccccc2O)n1,-,-,80.4,-,-,-
Cc1ccc(-n2c([O-])nc(-[n+]3ccccc3)c2C=O)cc1,-,-,-,-,-,-
Cc1ccc(C(=O)Oc2coc(CSc3nnc(NC(=O)c4cccs4)s3)cc2=O)cc1,-,-,-,-,-,9.2
COc1ccc(-c2coc3c(C(=O)N4CCN(C)CC4)cccc23)c(C)c1,-,-,-,-,-,-
CCOC(=O)c1c2c(n(-c3ccc(OC)cc3)c1C)C(=O)C(=O)c1ccccc1-2,-,-,98,-,-,-
COc1ccc(-n2c(C(C)n3nc(C)c([N+](=O)[O-])c3C)n[nH]c2=S)cc1 (stereo unspecified),-,-,-,-,-,-
CN(C)c1ccc(C=C2SC(=S)N(Cc3ccco3)C2=O)cc1,-,-,104.6,-,-,-
Cn1c(CNC(=O)c2ccccc2F)nnc1SCC(=O)c1ccccc1,-,-,-,-,-,-
CSc1ccc(/C=N\NC(=O)CNc2ccc(C)cc2)cc1,-,-,-,-,-,-
O=C1CCC2(C(=O)O)Sc3ccccc3N12 (stereo unspecified),-,20.9,-,-,-,-
Cc1onc(-c2ccccc2Cl)c1C(=O)N1CCC(C(N)=O)CC1,-,-,-,-,-,-
NC(=O)CSc1nc2scc(-c3ccc(Cl)cc3)c2c(=O)n1Cc1ccccc1,-,-,-,-,-,8.7
Cc1ccc(C)c(N2CCN(C(=O)CCCOc3cc(=O)n(C)c4ccccc34)CC2)c1,-,-,-,-,-,12
Cc1cccc(C(=O)NN(C)c2nc(-c3ccccc3)nnc2C(F)(F)F)c1,69,-,-,-,-,-
CC(C)(C)OC(=O)N1CCC(NC(=O)c2[nH]cnc2C(=O)Nc2ccccc2)CC1,-,-,-,-,-,8.5
CCN1/C(=C/c2ccc3cccc(C)c3[n+]2CC)Sc2ccccc21,-,-,76,-,-,-
COc1ccccc1-c1nc(S(=O)(=O)c2ccccc2)c(N2CCCCC2)o1,-,-,-,-,32,-
Cc1ccc(S(=O)(=O)Nc2ccc3ccccc3c2)cc1,-,-,-,-,-,9.4
CCOc1cc(/C=C2/C(=N)N3C=CSC3=NC2=O)ccc1OCCCOc1ccccc1C,-,-,-,-,-,9.4
SMILES,ABCB6 inh 2,hiPSC survival,Granule exo inh,TbMetRS inhib,MC4R antag cAMP,MC4R barr agon
COc1cc(C(=O)N/N=C/c2ccc(OC(=O)c3ccccc3Cl)c(OC)c2)ccc1O,-,-,-,-,-,11
CCCn1nc2cc(C(=O)NCCc3ccc(C)cc3)ccc2c1OCC,-,-,-,-,-,-
COc1ccc(NC(=O)c2ccc(S(=O)(=O)N3CC(C)CC(C)C3)cc2)cc1S(N)(=O)=O (stereo unspecified),-,-,-,-,-,-
Cc1cc(C(=O)Nc2ccc3[nH]ccc3c2)no1,-,-,-,-,-,-
CCOc1cc(C(=O)N(C)CC(=O)Nc2cccc(F)c2)ccc1OCC(=O)N1CCOCC1,-,-,-,-,-,-
O=C1/C(=C/Nc2cccc([N+](=O)[O-])c2)CCc2ccccc21,-,-,89,-,-,9.2
COc1ccc(OCc2nnc(NC(=O)Nc3ccccc3F)s2)cc1,-,-,-,-,-,8.3
O=C(Nc1ccncc1)c1ccccc1F,-,24,-,-,-,-
CCC(=O)OC1(C)C(=O)C2=COC(c3ccc(OC)cc3)=CC2=C(Br)C1=O (stereo unspecified),-,-,-,-,-,-
CC(C)=CCC/C(C)=C/Cc1c(O)ccc(C(=O)/C=C/c2ccc(O)cc2)c1O,-,-,-,-,-,8.6
CCOc1ccc2nc(NCCNC(=O)Nc3ccccc3)c(C#N)cc2c1,-,-,-,-,-,9.6
c1ccc(Cc2c[nH]c3ccccc23)cc1,-,-,-,-,-,-
CC(=O)c1ccc(NC(=O)/C(=C\c2ccc(F)cc2)NC(=O)c2ccco2)cc1,74.0,-,-,-,-,-
COc1cc2c(cc1NC(=O)CSc1nnnn1-c1ccccc1)oc1ccccc12,-,-,-,-,-,36.9
CCOC(=O)c1c(SCCN2CCCC2)n(-c2ccccc2)c(=S)n(-c2ccccc2)c1=O,-,-,73.0,-,-,-
COc1ccc(Cn2c(-c3ccc(C)cc3)nc3c(c(=O)c4ccccc4n3C)c2=O)cc1,-,-,-,-,-,9.2
Cc1cc2c(cc1C)CSC(c1ccc(O)cc1)SC2,-,-,-,-,-,8.6
CC(=O)c1ccc(NC(=O)C(C)N(C)CC(=O)Nc2cccc(F)c2)cc1 (stereo unspecified),-,-,-,-,-,-
O=C(CNC(=O)c1ccco1)NCC(=O)OCc1ccc(F)cc1,-,-,-,-,-,-
Cc1ccc(CNC(=O)CCc2nnc3ccc(N4CCC5(CC4)OCCO5)nn23)cc1,-,-,-,-,-,-
C#CCOCCOCCOCCNc1nc(N2CCN(C(=O)[C@H](CCCCN)n3cc([C@@H](N)CO)nn3)CC2)nc(N2CCN(C(=O)[C@H](Cc3ccc(O)cc3)n3cc([C@@H](N)CC(C)C)nn3)CC2)n1,-,-,67.5,-,-,-
CC(C)CN(C(=O)COC(=O)c1cccnc1Cl)c1c(N)n(Cc2ccccc2)c(=O)[nH]c1=O,-,-,-,-,-,-
CCN(c1ccccc1)S(=O)(=O)c1ccc(OC)c(NC(=O)Cc2ccc(F)cc2)c1,-,-,-,-,-,-
O=C(O)C(O)(c1ccccc1)C(O)c1ccccc1 (stereo unspecified),-,-,-,-,-,-
Cn1c(O)c(/C=N/NC(=O)c2cc3ccccc3cc2O)c2ccccc21,-,-,83,-,-,-
COc1ccccc1N1CCN(C(=O)c2ccc3[nH]c4c(c3c2)CC(C)CC4)CC1 (stereo unspecified),-,-,-,-,-,-
O=C1N=C(N2CCC(Cc3ccccc3)CC2)S/C1=C/c1cn[nH]c1-c1ccccc1,-,-,-,-,-,-
O=S(=O)(c1ccccc1)N1CCN(C2CCN(Cc3ccccc3)CC2)CC1,-,-,-,-,-,-
